ChEMBL document CHEMBL1671684, “In vitro resistance profile of the hepatitis C virus NS3/4A protease inhibitor TMC435” (Antimicrob Agents Chemother, 2010)

Assays:
Hepatitis C virus [1] = experiment: Antiviral activity against Hepatitis C virus subtype 1b expressing NS3 R155M mutant infected in HuH7 cells after 48 hrs by luciferase reporter assay; format: functional, organism-based, Hepacivirus hominis; details: genotype 1b, Huh-7, 48 h
Summary of the method: (§1)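 Genotype 1b con1 subgenomic bicistronic replicon (clone ET) with luciferase reporter and adaptive mutations E1202G, T1280I, K1846T, carrying site-directed NS3 single or double mutations. 10 μg wild-type or mutant replicon RNA electroporated into Huh7-lunet cells, seeded 4,000 cells/well over a nine-point inhibitor dilution series, 48 h at 37°C, 5% CO2, then luminescence read. EC50 taken as median of individual experiments; fold change relative to parental replicon EC50.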

Hepatitis C virus [2] = experiment: Ratio of EC50 for Hepatitis C virus subtype 1b expressing NS3 D168E mutant to EC50 for Hepatitis C virus subtype 1b expressing WT NS3 infected in HuH7 cells after 48 hrs by luciferase reporter assay; format: functional, Hepacivirus hominis, genotype 1b, Huh-7
Summary of the method: (§2)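 Transient replicon assay: site-directed single or multiple NS3 mutations engineered into genotype 1b (con1, clone ET) subgenomic bicistronic replicon with luciferase reporter and adaptive mutations E1202G, T1280I, K1846T. Huh7-lunet cells electroporated with 10 μg wild-type or mutant replicon RNA, seeded 4,000 cells/well with nine-point inhibitor dilution; 48 h, 37°C, 5% CO2; luminescence read-out. EC50 as median of individual experiments; fold change versus parental replicon EC50.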

Hepatitis C virus [3] = experiment: Antiviral activity against Hepatitis C virus subtype 1b expressing NS3 D168Y mutant infected in HuH7 cells after 48 hrs by luciferase reporter assay; format: functional, organism-based, Hepacivirus hominis; details: genotype 1b, Huh-7, 48 h; summary of the method: as §1
Hepatitis C virus [4] = experiment: Antiviral activity against Hepatitis C virus subtype 1b expressing NS3 R155T mutant infected in HuH7 cells after 48 hrs by luciferase reporter assay; format: functional, organism-based, Hepacivirus hominis; details: genotype 1b, Huh-7, 48 h; summary of the method: as §1
Hepatitis C virus [5] = experiment: Ratio of EC50 for Hepatitis C virus subtype 1b expressing NS3 Q80K mutant to EC50 for Hepatitis C virus subtype 1b expressing WT NS3 infected in HuH7 cells after 48 hrs by luciferase reporter assay; format: functional, Hepacivirus hominis, genotype 1b, Huh-7; summary of the method: as §2
Hepatitis C virus [6] = experiment: Ratio of EC50 for Hepatitis C virus subtype 1b expressing NS3 V36L mutant to EC50 for Hepatitis C virus subtype 1b expressing WT NS3 infected in HuH7 cells after 48 hrs by luciferase reporter assay; format: functional, Hepacivirus hominis, genotype 1b, Huh-7; summary of the method: as §2
Hepatitis C virus [7] = experiment: Ratio of EC50 for Hepatitis C virus subtype 1b expressing NS3 A156T mutant to EC50 for Hepatitis C virus subtype 1b expressing WT NS3 infected in HuH7 cells after 48 hrs by luciferase reporter assay; format: functional, Hepacivirus hominis, genotype 1b, Huh-7; summary of the method: as §1
Hepatitis C virus [8] = experiment: Ratio of EC50 for Hepatitis C virus subtype 1b expressing NS3 Q80G mutant to EC50 for Hepatitis C virus subtype 1b expressing WT NS3 infected in HuH7 cells after 48 hrs by luciferase reporter assay; format: functional, Hepacivirus hominis, genotype 1b, Huh-7; summary of the method: as §2
Hepatitis C virus [9] = experiment: Antiviral activity against Hepatitis C virus subtype 1b expressing NS3 D168A mutant infected in HuH7 cells after 48 hrs by luciferase reporter assay; format: functional, organism-based, Hepacivirus hominis; details: genotype 1b, Huh-7, 48 h; summary of the method: as §1
Hepatitis C virus [10] = experiment: Antiviral activity against Hepatitis C virus subtype 1b expressing NS3 V36M mutant infected in HuH7 cells after 48 hrs by luciferase reporter assay; format: functional, organism-based, Hepacivirus hominis; details: genotype 1b, Huh-7, 48 h; summary of the method: as §1
Hepatitis C virus [11] = experiment: Antiviral activity against Hepatitis C virus subtype 1b expressing NS3 Q80K and R155K mutant infected in HuH7 cells after 48 hrs by luciferase reporter assay; format: functional, organism-based, Hepacivirus hominis; details: genotype 1b, Huh-7, 48 h; summary of the method: as §1
Hepatitis C virus [12] = experiment: Ratio of EC50 for Hepatitis C virus subtype 1b expressing NS3 D168T mutant to EC50 for Hepatitis C virus subtype 1b expressing WT NS3 infected in HuH7 cells after 48 hrs by luciferase reporter assay; format: functional, Hepacivirus hominis, genotype 1b, Huh-7; summary of the method: as §2
Hepatitis C virus [13] = experiment: Antiviral activity against Hepatitis C virus subtype 1b expressing NS3 Q80K mutant infected in HuH7 cells after 48 hrs by luciferase reporter assay; format: functional, organism-based, Hepacivirus hominis; details: genotype 1b, Huh-7, 48 h; summary of the method: as §1
Hepatitis C virus [14] = experiment: Ratio of EC50 for Hepatitis C virus subtype 1b expressing NS3 R155K mutant to EC50 for Hepatitis C virus subtype 1b expressing WT NS3 infected in HuH7 cells after 48 hrs by luciferase reporter assay; format: functional, Hepacivirus hominis, genotype 1b, Huh-7; summary of the method: as §2
Hepatitis C virus [15] = experiment: Antiviral activity against Hepatitis C virus subtype 1b expressing NS3 A156G mutant infected in HuH7 cells after 48 hrs by luciferase reporter assay; format: functional, organism-based, Hepacivirus hominis; details: genotype 1b, Huh-7, 48 h; summary of the method: as §1
Hepatitis C virus [16] = experiment: Ratio of EC50 for Hepatitis C virus subtype 1b expressing NS3 Q80K and R155K mutant to EC50 for Hepatitis C virus subtype 1b expressing WT NS3 infected in HuH7 cells after 48 hrs by luciferase reporter assay; format: functional, Hepacivirus hominis, genotype 1b, Huh-7; summary of the method: as §2
Hepatitis C virus [17] = experiment: Ratio of EC50 for Hepatitis C virus subtype 1b expressing NS3 D168H mutant to EC50 for Hepatitis C virus subtype 1b expressing WT NS3 infected in HuH7 cells after 48 hrs by luciferase reporter assay; format: functional, Hepacivirus hominis, genotype 1b, Huh-7; summary of the method: as §2
Hepatitis C virus [18] = experiment: Antiviral activity against Hepatitis C virus subtype 1b expressing NS3 R155K mutant infected in HuH7 cells after 48 hrs by luciferase reporter assay; format: functional, organism-based, Hepacivirus hominis; details: genotype 1b, Huh-7, 48 h; summary of the method: as §1
Hepatitis C virus [19] = experiment: Antiviral activity against Hepatitis C virus subtype 1b expressing NS3 T54A mutant infected in HuH7 cells after 48 hrs by luciferase reporter assay; format: functional, organism-based, Hepacivirus hominis; details: genotype 1b, Huh-7, 48 h; summary of the method: as §1
Hepatitis C virus [20] = experiment: Antiviral activity against Hepatitis C virus subtype 1b expressing NS3 F43S mutant infected in HuH7 cells after 48 hrs by luciferase reporter assay; format: functional, organism-based, Hepacivirus hominis; details: genotype 1b, Huh-7, 48 h; summary of the method: as §1
Hepatitis C virus [21] = experiment: Ratio of EC50 for Hepatitis C virus subtype 1b expressing NS3 T54S mutant to EC50 for Hepatitis C virus subtype 1b expressing WT NS3 infected in HuH7 cells after 48 hrs by luciferase reporter assay; format: functional, Hepacivirus hominis, genotype 1b, Huh-7; summary of the method: as §2
Hepatitis C virus [22] = experiment: Ratio of EC50 for Hepatitis C virus subtype 1b expressing NS3 F43S and D168E mutant to EC50 for Hepatitis C virus subtype 1b expressing WT NS3 infected in HuH7 cells after 48 hrs by luciferase reporter assay; format: functional, Hepacivirus hominis, genotype 1b, Huh-7; summary of the method: as §2
Hepatitis C virus [23] = experiment: Ratio of EC50 for Hepatitis C virus subtype 1b expressing NS3 F43V mutant to EC50 for Hepatitis C virus subtype 1b expressing WT NS3 infected in HuH7 cells after 48 hrs by luciferase reporter assay; format: functional, Hepacivirus hominis, genotype 1b, Huh-7; summary of the method: as §2
Hepatitis C virus [24] = experiment: Ratio of EC50 for Hepatitis C virus subtype 1b expressing NS3 D168V mutant to EC50 for Hepatitis C virus subtype 1b expressing WT NS3 infected in HuH7 cells after 48 hrs by luciferase reporter assay; format: functional, Hepacivirus hominis, genotype 1b, Huh-7; summary of the method: as §2
Hepatitis C virus [25] = experiment: Antiviral activity against Hepatitis C virus subtype 1b expressing NS3 Q80H and D168E mutant infected in HuH7 cells after 48 hrs by luciferase reporter assay; format: functional, organism-based, Hepacivirus hominis; details: genotype 1b, Huh-7, 48 h; summary of the method: as §1
Hepatitis C virus [26] = experiment: Antiviral activity against Hepatitis C virus subtype 1b expressing NS3 F43I mutant infected in HuH7 cells after 48 hrs by luciferase reporter assay; format: functional, organism-based, Hepacivirus hominis; details: genotype 1b, Huh-7, 48 h; summary of the method: as §1
Hepatitis C virus [27] = experiment: Antiviral activity against Hepatitis C virus subtype 1b expressing NS3 V170T mutant infected in HuH7 cells after 48 hrs by luciferase reporter assay; format: functional, organism-based, Hepacivirus hominis; details: genotype 1b, Huh-7, 48 h; summary of the method: as §1
Hepatitis C virus [28] = experiment: Antiviral activity against Hepatitis C virus subtype 1b expressing NS3 Q80H mutant infected in HuH7 cells after 48 hrs by luciferase reporter assay; format: functional, organism-based, Hepacivirus hominis; details: genotype 1b, Huh-7, 48 h; summary of the method: as §1
Hepatitis C virus [29] = experiment: Antiviral activity against Hepatitis C virus subtype 1b expressing NS3 D168V mutant infected in HuH7 cells after 48 hrs by luciferase reporter assay; format: functional, organism-based, Hepacivirus hominis; details: genotype 1b, Huh-7, 48 h; summary of the method: as §1
Hepatitis C virus [30] = experiment: Antiviral activity against Hepatitis C virus subtype 1b expressing NS3 F43S and Q80R mutant infected in HuH7 cells after 48 hrs by luciferase reporter assay; format: functional, organism-based, Hepacivirus hominis; details: genotype 1b, Huh-7, 48 h; summary of the method: as §1
Hepatitis C virus [31] = experiment: Antiviral activity against Hepatitis C virus subtype 1b expressing NS3 F43S and D168E mutant infected in HuH7 cells after 48 hrs by luciferase reporter assay; format: functional, organism-based, Hepacivirus hominis; details: genotype 1b, Huh-7, 48 h; summary of the method: as §1
Hepatitis C virus [32] = experiment: Antiviral activity against Hepatitis C virus subtype 1b expressing NS3 V36A mutant infected in HuH7 cells after 48 hrs by luciferase reporter assay; format: functional, organism-based, Hepacivirus hominis; details: genotype 1b, Huh-7, 48 h; summary of the method: as §1

| SMILES | EC50 (Hepatitis C virus [1]) [nM] | Ratio EC50 (Hepatitis C virus [2]) | EC50 (Hepatitis C virus [3]) [nM] | EC50 (Hepatitis C virus [4]) [nM] | Ratio EC50 (Hepatitis C virus [5]) | Ratio EC50 (Hepatitis C virus [6]) | Ratio EC50 (Hepatitis C virus [7]) | Ratio EC50 (Hepatitis C virus [8]) | EC50 (Hepatitis C virus [9]) [nM] | EC50 (Hepatitis C virus [10]) [nM] | EC50 (Hepatitis C virus [11]) [nM] | Ratio EC50 (Hepatitis C virus [12]) | EC50 (Hepatitis C virus [13]) [nM] | Ratio EC50 (Hepatitis C virus [14]) | EC50 (Hepatitis C virus [15]) [nM] | Ratio EC50 (Hepatitis C virus [16]) | Ratio EC50 (Hepatitis C virus [17]) | EC50 (Hepatitis C virus [18]) [nM] | EC50 (Hepatitis C virus [19]) [nM] | EC50 (Hepatitis C virus [20]) [nM] | also measured |
| --- | --- | --- | --- | --- | --- | --- | --- | --- | --- | --- | --- | --- | --- | --- | --- | --- | --- | --- | --- | --- | --- |
| CCC[C@H](NC(=O)[C@@H]1[C@H]2CCC[C@H]2CN1C(=O)[C@@H](NC(=O)[C@@H](NC(=O)c1cnccn1)C1CCCCC1)C(C)(C)C)C(=O)C(=O)NC1CC1 [TELAPREVIR] | 4110 | 0.6 | 187 | 22700 | 0.5 | 3.1 | 105 | 1.2 | 46 | 886 | 2960 | 1 | 147 | 10 | 58 | 4.6 | 0.7 | 1470 | 1560 | 749 |  |
| COc1ccc2c(O[C@@H]3C[C@H]4C(=O)N[C@]5(C(=O)O)C[C@H]5/C=C\CCCCC[C@H](NC(=O)OC5CCCC5)C(=O)N4C3)cc(-c3csc(NC(C)C)n3)nc2c1 [CILUPREVIR] | 84 | 65 | 2100 | 685 | 0.9 | 1 | 1344 | 4.9 | 304 | 2.4 | 705 | 844 | 1 | 496 | 22 | 736 | 263 | 489 | 0.7 | 1 | Ratio EC50 (Hepatitis C virus [21]): 1.9; Ratio EC50 (Hepatitis C virus [22]): 12; Ratio EC50 (Hepatitis C virus [23]): 0.5; Ratio EC50 (Hepatitis C virus [24]): 3213; EC50 (Hepatitis C virus [25]): 52 nM; EC50 (Hepatitis C virus [26]): 0.4 nM; EC50 (Hepatitis C virus [27]): 4.8 nM; EC50 (Hepatitis C virus [28]): 1.2 nM; EC50 (Hepatitis C virus [29]): 1810 nM; EC50 (Hepatitis C virus [30]): 0.4 nM; EC50 (Hepatitis C virus [31]): 5.8 nM; EC50 (Hepatitis C virus [32]): 1 nM |
